Screens as filed in PubChem BioAssay.
Hits are enriched below; roughly 4.7% of the tested compounds scored in any of these assays.
MrgX1 PAM – human MrgX1 positive allosteric modulation, primary screen; MrgX1-HEK293, Fluo-4 calcium flux, FDSS; active compounds read high; Q96LB2; B-score at 10 µM; AID 588675; 0.63% of 310,000 active;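 active means plate-corrected calcium response at least 3 library SD above typical, normal starting fluorescence, not activating the receptor alone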;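 further: compound read alongside a low EC10 to EC30 dose of BAM8-22 agonist; peak minus trough fluorescence over baseline measured at the second addition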
Target sequence (Q96LB2 whole entry, looked up): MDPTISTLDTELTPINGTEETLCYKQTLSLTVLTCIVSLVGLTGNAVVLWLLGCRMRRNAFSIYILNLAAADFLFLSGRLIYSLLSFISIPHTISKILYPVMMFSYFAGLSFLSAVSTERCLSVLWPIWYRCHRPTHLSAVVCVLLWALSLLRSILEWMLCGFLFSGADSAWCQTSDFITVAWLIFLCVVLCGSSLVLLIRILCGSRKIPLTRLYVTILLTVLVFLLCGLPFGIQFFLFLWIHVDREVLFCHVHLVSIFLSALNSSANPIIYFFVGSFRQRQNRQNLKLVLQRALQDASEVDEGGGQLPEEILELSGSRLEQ
MrgX1 agonist – human MrgX1 receptor agonism, primary screen; 0.44% of 310,000 active; AID 588627; B-score at 10 µM; Q96LB2; MrgX1-HEK293 cells, Fluo-4 calcium fluorescence, agonist mode; active compounds read high;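 active means calcium response B-score plate-corrected fluorescence ratio at least 3 library SD, with starting fluorescence B-score inside 5 SD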
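Assay system: MrgX1-expressing HEK293 cells / Amount: fifteen thousand cells per well / Doses: test compound in the initial addition of three / Timing: cells plated overnight, dye loaded 0.5 h 37 °C, 0.5 h room temperature / Technique: kinetic calcium dye fluorescence, Fluo-4 NW / Control set: positive and negative controls per plate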
RGS4 block – human RGS4 inhibition | P49798 | HEK293 M3R/RGS4 inducible, Fluo-4 calcium flux; active compounds read high; triggered by carbachol at its EC20 | B-score at 10 µM | 0.45% of 310,000 active | AID 463165;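 active means B-score, a plate-corrected calcium signal, over three deviations above library mean, with baseline fluorescence within five deviations of library mean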;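 further: RGS4 expression induced by doxycycline in cells with stable M3 receptor; B-score is computed from the integrated fluorescence ratio over baseline after carbachol; higher B-score means a larger calcium signal and so more RGS4 inhibition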
Target sequence (P49798 whole entry, looked up): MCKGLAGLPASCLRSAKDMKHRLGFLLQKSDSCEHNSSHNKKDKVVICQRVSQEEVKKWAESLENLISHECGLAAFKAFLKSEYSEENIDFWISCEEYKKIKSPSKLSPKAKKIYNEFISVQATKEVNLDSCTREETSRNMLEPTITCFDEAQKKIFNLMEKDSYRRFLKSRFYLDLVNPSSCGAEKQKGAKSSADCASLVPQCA
RGS4 pot – RGS4 potentiation or activation; B-score at 10 µM; 0.92% of 310,000 active; HEK293 M3R/inducible RGS4, carbachol calcium flux Fluo4; active compounds read low;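 active means B-score of the integrated calcium signal more than 4 SD below the library mean, with starting fluorescence not abnormally high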;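 further: negative B-score means reduced calcium response which marks RGS4 activation or potentiation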
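test system = HEK293 cells with stable M3R and inducible RGS4 | schedule = recording 10 s baseline at 1 Hz, 100 s post-agonist | technique = Fluo4-AM (2 µM) calcium-flux fluorescence, kinetic read | measure = Agonist-evoked peak-minus-minimum fluorescence over baseline, integrated ratio, B score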
KCC2 mod – KCC2 (human) Cl- transport modulation. Q9H2X9. KCC2 cells, thallium flux FluoZin-2 fluorescence. B-score of Tl+ flux slope (higher = more flux/activation; lower = inhibition) at 10 µM. 2.2% of 190,000 active. AID 1456;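 active means thallium flux slope and its plate-corrected score both differing from the plate sample mean at a set confidence after two filtering rounds, in either direction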;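 further: slope of fluorescence scaled to starting intensity during 10 to 20 s after thallium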
MrgX1 antagonist – blocks BAM8-22 activation of human MrgX1 receptor | AID 588676 | MRGX1-HEK293 calcium flux, Fluo-4, BAM8-22 antagonism; active compounds read low | Q96LB2 | B-score at 10 µM | 1.3% of 310,000 active;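 active means calcium-response B-score plate-corrected more than 3 library SD below zero, starting fluorescence within 5 deviations, no agonist response on first addition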;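 further: peak minus trough fluorescence over baseline after final BAM8-22 challenge near maximal dose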
Each line names hits and unclear results; the compound was inactive in the other large screens.

CCS(=O)(=O)N1CCN(c2ccc(S(=O)(=O)N3CCOCC3)cc2)CC1	none
CCCCCCc1cc2cc(C(=O)OCC)c(=O)oc2cc1O	MrgX1 antagonist -7.3
COc1cc(SC)ccc1C(=O)NNC(=O)c1cc(C)oc1C	MrgX1 antagonist -4.84 (no result: KCC2 mod)
O=c1[nH]c(S)c(/C=C2\C=Nc3ccccc32)s1	MrgX1 antagonist -5.37
CC(NC(=O)CSC(=S)N1CCCC1)c1ccc(S(N)(=O)=O)cc1 (centres undefined)	none (no result: KCC2 mod)
CCCCCN(C(=O)CCC(=O)OCCOc1ccccc1Cl)c1c(N)n(CCCC)c(=O)[nH]c1=O	none (no result: KCC2 mod)
Cc1ccccc1NC(=O)/C(=C/c1ccccc1)c1ccccc1	MrgX1 PAM 8.1 (no result: KCC2 mod)
CCOC(=O)c1c(C)c(C(=O)Nc2ccccc2)c(C)n1CC	none
CCOC(=O)c1ccccc1NC1c2ccccc2C(=O)N1C1CCN(C(=O)OCC)CC1 (centres undefined)	none
O=C(Cn1cnc2c(nnn2Cc2ccc(Cl)cc2)c1=O)N1CCCc2ccccc21	none
COc1cccc(CNC(=O)CN2C(=O)CCSc3ccc(S(=O)(=O)N4CCCC4)cc32)c1	none (no result: KCC2 mod)
CCOc1cc(/C=C2/C(=N)N3N=C(C)SC3=NC2=O)ccc1OS(=O)(=O)c1ccc(C)cc1	none (no result: KCC2 mod)
CC(C)(C)C(=O)Nc1ccc(S(=O)(=O)N2CCC(c3nc4ccccc4[nH]3)CC2)cc1	none (no result: KCC2 mod)
C/C(=N\NC(=O)C1CC1)c1ccc(Cl)c(Cl)c1	none
CCCCN(CCCC)C(=O)C1CC=CCC1C(=O)O (centres undefined)	MrgX1 antagonist -5.9
O=C(/C(N=Nc1cccc(C(F)(F)F)c1)=C(/O)c1cccs1)C(F)(F)F	RGS4 pot -9.2
Cc1ccc(SCC(=O)OCC(=O)NC(C)c2ccc(Br)cc2)cc1 (centres undefined)	none (no result: KCC2 mod)
COc1cccc(/C=C/c2ccc3cccc(O)c3n2)c1OC	RGS4 pot -7.36 (no result: KCC2 mod)
Cc1cc(-c2n[nH]c(=S)n2/N=C/c2cccs2)n[nH]1	none
CCCCCCc1cc2cc(C(=O)Nc3ccc(OC)cc3)c(=O)oc2cc1O	none
CC(=O)OCC1=C(C(=O)O)N2C(=O)C(NC(=O)C(C)Cn3nc(C)c(Cl)c3C)C2SC1 (centres undefined)	RGS4 pot -7.08
CCN(CC)c1ccc(NC(=O)COc2ccc(N(C)S(=O)(=O)c3cccs3)cc2)cc1	MrgX1 PAM 7.9
CC(NCC(=O)Nc1cc(S(=O)(=O)N2CCOCC2)ccc1Cl)c1ccc(Cl)cc1Cl (centres undefined)	MrgX1 antagonist -7.33 (no result: KCC2 mod)
O=C(N/N=C/c1ccncc1)c1ccc(NS(=O)(=O)c2cccs2)cc1	MrgX1 PAM 9.6
O=c1[nH]c(O)c(/C=C2\C=Nc3ccc(Br)cc32)[nH]1	none (no result: KCC2 mod)
COc1ccc(-c2cc(N)n(S(=O)(=O)c3c(F)c(F)c(F)c(F)c3F)n2)cc1OC	MrgX1 antagonist -6.9 (no result: KCC2 mod)
COC(=O)C(Cc1ccc(O)cc1)NC(=O)NC12CC3CC(CC(C3)C1)C2 (centres undefined)	none (no result: KCC2 mod)
CC1CC(C)CN(CCCNC(=O)c2cc3c(=O)[nH]c4ccccc4c3n2C)C1 (centres undefined)	none
CCc1nc(Nc2ccc3c(c2)OCCO3)c2oc3ccccc3c2n1	RGS4 pot -7.3
O=C(CCN1C(=O)S/C(=C\c2ccccc2)C1=O)N1CCOCC1	none (no result: KCC2 mod)
CCCCOc1ccc2c(c1)/C(=C(\C(Cl)=C(Cl)Cl)[N+](=O)[O-])N2	MrgX1 agonist 34
CCN(CC)c1ccc2cc(/C(N)=N/NC(=O)c3cccs3)c(=O)oc2c1	MrgX1 PAM 27
Cc1c(CCOC(=O)CC23CC4CC(CC(C4)C2)C3)sc[n+]1CC(=O)c1ccc(Br)cc1	RGS4 pot -7.5
Cc1ccn(S(=O)(=O)c2ccc(N3CCCC3=O)cc2)n1	none (no result: KCC2 mod)
Cc1cccc[n+]1C1C(c2ccccc2)C(C#N)=C(C(=C=[N-])C#N)NC1(O)C1CC1 (centres undefined)	MrgX1 agonist 42.8 (no result: KCC2 mod)
COc1ccc(-c2nnn(CC(=O)N(CC(=O)NC3CCCC3)c3ccccc3F)n2)cc1OC	none (no result: KCC2 mod)
Fc1ccccc1-c1nc2c(s1)CCc1onc(-c3ccc(Br)cc3)c1-2	MrgX1 antagonist -5.4 (no result: KCC2 mod)
Cc1ccc(NS(=O)(=O)c2ccc(C(=O)NCC(c3ccco3)N(C)C)cc2)cc1 (centres undefined)	MrgX1 antagonist -4.87 (no result: KCC2 mod)
CCCc1ccc(/C=C2\C(=O)c3ccccc3C(O)=C2C(=O)OCC)cc1	MrgX1 antagonist -7 (no result: KCC2 mod)
